Experimental data as given in ChEMBL document CHEMBL4431379, “Diverging Novobiocin Anti-Cancer Activity from Neuroprotective Activity through Modification of the Amide Tail” (ACS Med Chem Lett, 2016).
Activity calls are given as the source filed them. The rule behind the calls is not given here.

Assays:
[1] = Antiproliferative activity against human PC3MM2 cells; format: functional, cell-based
Procedure, shortened: (§1)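 Antiproliferative assay in SkBr3 (Her2-overexpressing breast) and PC3-MM2 (androgen-independent prostate) cancer cells. IC50 in μM given as mean ± standard deviation of at least two separate experiments, each run in triplicate.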

[2] = target: T1, Heat shock protein HSP90 (Homo sapiens) (UniProt P07900+P08238); experiment: Induction of HSP90-mediated HSF1 expression in human PC3MM2 cells at 10 uM after 24 hrs by Western blot analysis; format: cell-based
Procedure, shortened: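 PC3-MM2 cells exposed to 10 μM of each compound for 24 h. HSF1 measured by Western blot relative to β-actin.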

[3] = target: T1, Heat shock protein HSP90 (Homo sapiens); experiment: Inhibition of Hsp90 in human PC3MM2 cells assessed as downregulation of Raf1 at 100 uM after 24 hrs by Western blot analysis; format: cell-based
Homo sapiens [4] = species on record: Homo sapiens; experiment: Inhibition of Hsp90alpha/Aha1 interaction in human PC3MM2 cells assessed as remaining Hsp90alpha/Aha complex levels at 100 uM after 24 hrs by Western blot analysis (reference value: 98 to 100 %); format: cell-based
[5] = target: T1, Heat shock protein HSP90 (Homo sapiens); experiment: Inhibition of Hsp90 in human PC3MM2 cells assessed as downregulation of Her2 at 100 uM after 24 hrs by Western blot analysis; format: cell-based
[6] = target: T1, Heat shock protein HSP90 (Homo sapiens); experiment: Inhibition of Hsp90 in human PC3MM2 cells assessed as downregulation of Akt at 100 uM after 24 hrs by Western blot analysis; format: cell-based
Rattus norvegicus = species on record: Rattus norvegicus; experiment: Neuroprotective activity in rat 50B11 cells assessed as maximal respiratory capacity at 5 uM after 24 hrs in presence of oligomycin/FCCP/rotenon/antimycin by extracellular flux analysis
SK-BR-3 = experiment: Antiproliferative activity against human SK-BR-3 cells; format: functional, cell-based; procedure, shortened: as §1
[7] = target: T1, Heat shock protein HSP90 (Homo sapiens); experiment: Inhibition of Hsp90 in human PC3MM2 cells assessed as downregulation of Her2 at 0.5 to 3 times IC50 after 24 hrs by Western blot analysis; format: cell-based
Procedure, shortened: (§2)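 PC3-MM2 cells treated 24 h at a high (3 × IC50) and a low (0.5 × IC50) concentration. Hsp90 client protein levels measured by Western blot with actin as loading control.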

[8] = target: T1, Heat shock protein HSP90 (Homo sapiens); experiment: Induction of Hsp90 in human PC3MM2 cells at 0.5 to 3 times IC50 after 24 hrs by Western blot analysis; format: cell-based; procedure, shortened: as §2
[9] = target: T1, Heat shock protein HSP90 (Homo sapiens); experiment: Inhibition of Hsp90 in human PC3MM2 cells assessed as downregulation of Akt at 0.5 to 3 times IC50 after 24 hrs by Western blot analysis; format: cell-based; procedure, shortened: as §2
Homo sapiens [10] = species on record: Homo sapiens; experiment: Inhibition of Hsp90alpha/Aha1 interaction in human PC3MM2 cells assessed as remaining Hsp90alpha/Aha complex levels at 50 uM after 24 hrs by Western blot analysis (reference value: 98 to 100 %); format: cell-based
[11] = target: T1, Heat shock protein HSP90 (Homo sapiens); experiment: Inhibition of Hsp90 in human PC3MM2 cells assessed as suppression of firefly luciferase rematuration at 0.02 to 20 uM incubated for 1 hr by luciferase reporter gene assay; format: cell-based
Procedure, shortened: (§3)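 Hsp90-dependent refolding of thermally denatured firefly luciferase in PC3-MM2 cells. Compounds tested from 0.02 to 20 μM.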

[12] = target: T1, Heat shock protein HSP90 (Homo sapiens); experiment: Inhibition of Hsp90 in human PC3MM2 cells assessed as downregulation of Raf1 at 0.5 to 3 times IC50 after 24 hrs by Western blot analysis; format: cell-based; procedure, shortened: as §2
[13] = target: T1, Heat shock protein HSP90 (Homo sapiens); experiment: Effect on Hsp90 in human PC3MM2 cells assessed as stimulation of firefly luciferase rematuration at 0.02 to 20 uM incubated for 1 hr by luciferase reporter gene assay; format: cell-based; procedure, shortened: as §3
Homo sapiens [14] = species on record: Homo sapiens; experiment: Inhibition of Hsp90alpha/Aha1 interaction in human PC3MM2 cells assessed as remaining Hsp90alpha/Aha complex levels at 35 uM after 24 hrs by Western blot analysis (reference value: 98 to 100 %); format: cell-based

Row | Compound | IC50 [1] [µM] | fold change (FC) [2] | inhibition [3] | remaining Hsp90alpha/Aha1 complex level (Homo sapiens [4]) [%] | inhibition [5] | inhibition [6] | Activity (Rattus norvegicus) | IC50 (SK-BR-3) [µM] | Her2 downregulation (active/inactive call) [7] | Activity [8] | Akt downregulation (active/not active) [9] | Activity (Homo sapiens [10]) [%] | inhibition [11] | Raf1 downregulation (active/not active) [12] | Activity [13] | Activity (Homo sapiens [14]) [%]
1 | CO[C@@H]1[C@@H](O)[C@@H](O)[C@H](Oc2ccc3cc(NC(=O)C4CCC4)c(=O)oc3c2C)OC1(C)C | 284 | 4 | inactive | 54 | inactive | inactive | Active | 220 | – | – | – | – | – | – | – | –
2 | CCCCCC(=O)Nc1cc2ccc(O[C@@H]3OC(C)(C)[C@H](OC)[C@@H](O)[C@H]3O)c(C)c2oc1=O | 53.7 | 0.6 | – | – | – | – | Active | 84 | Active | inactive | Active | 46 | Active | Active | – | –
3 | CO[C@@H]1[C@@H](O)[C@@H](O)[C@H](Oc2ccc3cc(NC(=O)C4CCCCC4)c(=O)oc3c2C)OC1(C)C | 54.6 | 1 | – | – | – | – | Active | 46.8 | Active | inactive | Active | 22 | Active | Active | – | –
4 | CO[C@@H]1[C@@H](O)[C@@H](O)[C@H](Oc2ccc3cc(NC(=O)C4CC4)c(=O)oc3c2C)OC1(C)C | > 500 | 3.7 | inactive | 68 | inactive | inactive | Active | 517 | – | – | – | – | – | – | – | –
5 | CO[C@@H]1[C@@H](O)[C@@H](O)[C@H](Oc2ccc3cc(NC(C)=O)c(=O)oc3c2C)OC1(C)C | > 500 | 2 to 3.7 | – | 68 to 70 | – | – | Active | > 900 | – | – | – | – | inactive | – | Active | –
6 | CCCCC(=O)Nc1cc2ccc(O[C@@H]3OC(C)(C)[C@H](OC)[C@@H](O)[C@H]3O)c(C)c2oc1=O | 317 | 1.5 | inactive | 72 | inactive | inactive | Active | 118 | – | – | – | – | inactive | – | Active | –
7 | CO[C@@H]1[C@@H](O)[C@@H](O)[C@H](Oc2ccc3cc(NC(=O)C4CCCC4)c(=O)oc3c2C)OC1(C)C | 144 | 2 | – | 27 | – | – | Active | 67 | Active | inactive | Active | – | Active | Active | – | –
8 | CCCC(=O)Nc1cc2ccc(O[C@@H]3OC(C)(C)[C@H](OC)[C@@H](O)[C@H]3O)c(C)c2oc1=O | 466 | 1.1 | inactive | 100 | inactive | inactive | Active | 313 | – | – | – | – | inactive | – | Active | –
9 | CCCCCCC(=O)Nc1cc2ccc(O[C@@H]3OC(C)(C)[C@H](OC)[C@@H](O)[C@H]3O)c(C)c2oc1=O | 34.7 | 0.6 | – | – | – | – | Active | 58.3 | Active | inactive | Active | – | Active | Active | – | 38
10 | CCC(=O)Nc1cc2ccc(O[C@@H]3OC(C)(C)[C@H](OC)[C@@H](O)[C@H]3O)c(C)c2oc1=O | 504 | 1.2 | inactive | 86 | inactive | inactive | Active | 643 | – | – | – | – | inactive | – | Active | –
